# According to ChEMBL document CHEMBL1151806, “Indolizidine, antiinfective and antiparasitic compounds from Prosopis glandulosa var. glandulosa” (J Nat Prod, 2009):
# Active and inactive are the calls of the source. The rule behind the calls is not given here.
# Experiments:
# Candida albicans [1] = experiment: Antimicrobial activity against Candida albicans ATCC 90028 by NCCLS method; assay type: functional, organism-based
# Summary of the method: (§1)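 Samples serially diluted in 20% DMSO/saline, tested in duplicate. Inocula set by OD630: C. albicans RPMI pH 4.5, 1·10^4 CFU/mL; C. neoformans Sabouraud dextrose, 1·10^5; MRSA cation-adjusted Mueller-Hinton pH 7.3, 5·10^5; M. intracellulare 7H9/OADC + 5% Alamar Blue pH 7.3, 2·10^6; A. fumigatus RPMI pH 7.3 + 5% Alamar Blue, 3·10^4.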
# Cryptococcus neoformans [2] = experiment: Antimicrobial activity against Cryptococcus neoformans ATCC 90113 by NCCLS method; assay type: functional, organism-based; summary of the method: as §1
# Staphylococcus aureus [3] = experiment: Antimicrobial activity against methicillin-resistant Staphylococcus aureus ATCC 43300 by NCCLS method; assay type: functional, organism-based; summary of the method: as §1
# [4] = test system: Mycobacterium intracellulare; experiment: Antimicrobial activity against Mycobacterium intracellular ATCC 23068 by alamar blue assay; assay type: functional, organism-based
# Summary of the method: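 Samples serially diluted in 20% DMSO/saline, tested in duplicate. Inocula set by OD630: C. albicans RPMI pH 4.5, 1·10^4 CFU/mL; C. neoformans Sabouraud dextrose, 1·10^5; MRSA cation-adjusted Mueller-Hinton pH 7.3, 5·10^5; M. intracellulare 7H9/OADC + 5% Alamar Blue pH 7.3, 2·10^6; A. fumigatus RPMI pH 7.3 + 5% Alamar Blue, 3·10^4. Read at 630 nm or 544ex/590em before and after incubation.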
# Aspergillus fumigatus [5] = experiment: Antimicrobial activity against Aspergillus fumigatus ATCC 90906 by alamar blue assay; assay type: functional, organism-based; details: for IC50: read-out: IC50; summary of the method: as §1
# Leishmania donovani = experiment: Antileishmanial activity against Leishmania donovani promastigotes after 48 hrs by alamar blue assay; assay type: functional, organism-based
# SK-MEL = experiment: Cytotoxicity against human SK-MEL cells after 48 hrs by neutral red assay; assay type: functional, cell-based
# Summary of the method: (§2)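 Cells seeded at 25,000/well, incubated 24 h, then exposed to samples for 48 h. Viable cells measured by Neutral Red uptake. IC50 from logarithmic plots of growth inhibition vs concentration. Doxorubicin positive control, DMSO vehicle control.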
# KB = experiment: Cytotoxicity against human KB cells after 48 hrs by neutral red assay; assay type: functional, cell-based; summary of the method: as §2
# BT-549 = experiment: Cytotoxicity against human BT549 cells after 48 hrs by neutral red assay; assay type: functional, cell-based; details: BT-549, 48 h; summary of the method: as §2
# SK-OV-3 = experiment: Cytotoxicity against human SKOV3 cells after 48 hrs by neutral red assay; assay type: functional, cell-based; details: SK-OV-3, 48 h; summary of the method: as §2
# Vero [6] = experiment: Cytotoxicity against african green monkey Vero cells after 48 hrs by neutral red assay; assay type: cell-based, Chlorocebus sabaeus; summary of the method: as §2
# LLC-PK1 = experiment: Cytotoxicity against pig LLC-PK1 cells after 48 hrs by neutral red assay; assay type: cell-based, Sus scrofa; summary of the method: as §2
# Vero [7] = experiment: Cytotoxicity against african green monkey Vero cells; assay type: cell-based; details: Chlorocebus sabaeus; summary of the method: as §2
# [8] = Selectivity index, IC50 for african green monkey (Cercopithecus aethiops) Vero cells to IC50 for chloroquine-sensitive Plasmodium falciparum D6; assay type: functional
# Summary of the method: (§3)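 Selectivity index = IC50 against VERO cells divided by IC50 against P. falciparum (D6 or W2, respectively), each from the corresponding in-house assay.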
# Plasmodium falciparum [9] = experiment: Antimalarial activity after 72 hrs against chloroquine-resistant Plasmodium falciparum W2 by pLDH activity; assay type: functional, organism-based; details: W2, 72 h
# Summary of the method: (§4)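 P. falciparum-infected red cells (2% parasitemia, 2% hematocrit) in RPMI-1640 with 10% human serum and 60 μg/mL amikacin, exposed to serial sample concentrations. Gassed with 90% N2/5% O2/5% CO2, incubated 37 °C for 72 h. Parasite LDH activity read colorimetrically with Malstat reagent.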
# [10] = Selectivity index, IC50 for african green monkey (Cercopithecus aethiops) Vero cells to IC50 for […]; assay type: functional; summary of the method: as §3
# Candida albicans [11] = experiment: Antimicrobial activity against Candida albicans ATCC 90028 by NCCLS method in presence of 5% human serum; assay type: functional, organism-based
# Cryptococcus neoformans [12] = experiment: Antimicrobial activity against Cryptococcus neoformans ATCC 90113 by NCCLS method in presence of 5% human serum; assay type: functional, organism-based
# Staphylococcus aureus [13] = experiment: Antimicrobial activity against methicillin-resistant Staphylococcus aureus ATCC 43300 by NCCLS method in presence of 5% human serum; assay type: functional, organism-based
# [14] = test system: Mycobacterium intracellulare; experiment: Antimicrobial activity against Mycobacterium intracellular ATCC 23068 by alamar blue assay in presence of 5% human serum; assay type: functional, organism-based
# Aspergillus fumigatus [15] = experiment: Antimicrobial activity against Aspergillus fumigatus ATCC 90906 by alamar blue assay in presence of 5% human serum; assay type: functional, organism-based
# Plasmodium berghei [16] = experiment: Antimalarial activity as elimination of parasitaemia at day 28 against Plasmodium berghei NK65 infected Swiss Webster mice (Mus musculus) at 1 mg/kg/day intraperitoneal dose for 3 days; assay type: functional, organism-based
# Summary of the method: (§5)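 Peters 4-day suppressive test: male Swiss Webster mice (18–20 g) inoculated ip with 2·10^7 P. berghei NK-65 parasitized red cells. Compound in DMSO:PEG:water (1:3:6) given ip ~2 h post-infection, then once daily for 3 days (days 0–2). 5 mice/group; vehicle-treated control. Giemsa-stained tail blood smears read to day 28. % suppression = 100 − (treated/untreated parasitemia × 100). Cure = no parasitemia until day 28. Mice observed after each dose for signs of toxicity.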
# Plasmodium berghei [17] = experiment: Antimalarial activity as elimination of parasitaemia at day 28 against Plasmodium berghei NK65 infected Swiss Webster mice (Mus musculus) at 2 mg/kg/day intraperitoneal dose for 3 days; assay type: functional, organism-based; summary of the method: as §5
# Plasmodium berghei [18] = experiment: Antimalarial activity as reduced parasitaemia against Plasmodium berghei NK65 infected Swiss Webster mice (Mus musculus); assay type: functional
# Plasmodium berghei [19] = experiment: Antimalarial activity as reduced parasitaemia at day 3 against Plasmodium berghei NK65 infected Swiss Webster mice (Mus musculus) at 1 mg/kg/day intraperitoneal dose for 3 days; assay type: functional; set-up: scale not given: the % may be the effect or the level left; summary of the method: as §5
# Plasmodium berghei [20] = experiment: Antimalarial activity as reduced parasitaemia at day 3 against Plasmodium berghei NK65 infected Swiss Webster mice (Mus musculus) at 2 mg/kg/day intraperitoneal dose for 3 days; assay type: functional; set-up: scale not given: the % may be the effect or the level left; summary of the method: as §5
# Mus musculus = experiment: Toxicity in Swiss Webster mouse at 1 mg/kg, ip administered once daily for 3 days; assay type: organism-based; set-up: dose 1 mg/kg, route intraperitoneal; details: in vivo, 72 h; summary of the method: as §5
# [21] = Toxicity in RBC assessed as hemolysis; assay type: cell-based; details: Erythrocyte
# Plasmodium falciparum [22] = experiment: Antimalarial activity after 72 hrs against […] Plasmodium falciparum D6 by pLDH activity; assay type: functional, organism-based; details: D6, 72 h; summary of the method: as §4
# Plasmodium berghei [23] = experiment: Antimalarial activity as reduced parasitaemia at day 10 against Plasmodium berghei NK65 infected Swiss Webster mice (Mus musculus) at 1 mg/kg/day intraperitoneal dose for 3 days; assay type: functional; set-up: scale not given: the % may be the effect or the level left; summary of the method: as §5
# Plasmodium berghei [24] = experiment: Antimalarial activity as reduced parasitaemia at day 17 against Plasmodium berghei NK65 infected Swiss Webster mice (Mus musculus) at 1 mg/kg/day intraperitoneal dose for 3 days; assay type: functional, organism-based; summary of the method: as §5
# Plasmodium berghei [25] = experiment: Antimalarial activity as reduced parasitaemia at day 17 against Plasmodium berghei NK65 infected Swiss Webster mice (Mus musculus) at 2 mg/kg/day intraperitoneal dose for 3 days; assay type: functional, organism-based; summary of the method: as §5
# Cryptococcus neoformans [26] = experiment: Antimicrobial activity against Cryptococcus neoformans ATCC 90113 infected in mouse assessed as […] elimination from brain tissue at 0.0625 mg/kg/day, ip for 5 days; assay type: functional; details: route intraperitoneal
# [27] = Aspergillus fumigatus, ATCC 90906
# [28] = Sus scrofa, LLC-PK1, 48 h, read-out: IC50
# [29] = Candida albicans, ATCC 90028, read-out: IC50
smiles,measurement,setting,value
C[C@@H]1N[C@H](CCCCCCCCCCc2cc(CCCCCCCCCC[C@H]3CC[C@@H](O)[C@@H](C)N3)c[n+]3c2CCC3)CC[C@H]1O [ISOPROSOPILOSIDINE],IC50,Candida albicans [1],Not Active
same,MFC,Candida albicans [1],inactive
same,MIC,Candida albicans [1],inactive
same,IC50,Cryptococcus neoformans [2],0.55 µg/mL
same,MFC,Cryptococcus neoformans [2],1.25 µg/mL
same,MIC,Cryptococcus neoformans [2],1.25 µg/mL
same,IC50,Staphylococcus aureus [3],0.6 µg/mL
same,MBC,Staphylococcus aureus [3],20 µg/mL
same,IC50,[4],1.5 µg/mL
same,MBC,[4],inactive
same,MIC,[4],2.5 µg/mL
same,MFC,Aspergillus fumigatus [5]; [27],10 µg/mL
same,MIC,Aspergillus fumigatus [5]; [27],10 µg/mL
same,IC50,Aspergillus fumigatus [5]; [27],6.5 µg/mL
same,IC90,Leishmania donovani,2.5 µg/mL
same,IC50,SK-MEL,3.3 µg/mL
same,IC50,KB,7 µg/mL
same,IC50,BT-549,6.75 µg/mL
same,IC50,SK-OV-3,4.5 µg/mL
same,IC50,Vero [6]; vero,Not Active
same,IC50,LLC-PK1; [28],21.3 µg/mL
same,IC50,Vero [7],> 23.8 µg/mL
same,Ratio IC50,[8],>567
same,IC50,Plasmodium falciparum [9],0.12 µg/mL
same,Ratio IC50,[10],>198
C[C@@H]1N[C@H](CCCCCCCCCCc2cc(CCCCCCCCCC[C@@H]3CC[C@H](O)[C@@H](C)N3)c3[n+](c2)CCC3)CC[C@H]1O.[Cl-] [PROSOPILOSIDINE],MFC,Candida albicans [1],inactive
same,MIC,Candida albicans [1],inactive
same,IC50,Candida albicans [1]; [29],15 µg/mL
same,IC50,Cryptococcus neoformans [2],0.4 µg/mL
same,MIC,Cryptococcus neoformans [2],0.63 µg/mL
same,IC50,Staphylococcus aureus [3],0.35 µg/mL
same,MBC,Staphylococcus aureus [3],5 µg/mL
same,MIC,Staphylococcus aureus [3],1.25 µg/mL
same,IC50,[4],0.9 µg/mL
same,MBC,[4],20 µg/mL
same,MFC,Aspergillus fumigatus [5],inactive
same,MIC,Aspergillus fumigatus [5]; [27],5 µg/mL
same,IC50,Aspergillus fumigatus [5]; [27],3 µg/mL
same,Activity,Candida albicans [11],Active
same,Activity,Cryptococcus neoformans [12],Active
same,Activity,Staphylococcus aureus [13],Active
same,Activity,[14],Active
same,Activity,Aspergillus fumigatus [15],Active
same,Activity,Plasmodium berghei [16],inactive
same,Activity,Plasmodium berghei [17],inactive
same,ED50,Plasmodium berghei [18],2 mg/kg
same,Activity,Plasmodium berghei [19],48%
same,Activity,Plasmodium berghei [20],48%
same,Activity,Mus musculus,Non-toxic
same,IC50,Leishmania donovani,0.7 µg/mL
same,IC90,Leishmania donovani,1.9 µg/mL
same,IC50,SK-MEL,4.5 µg/mL
same,IC50,KB,7.5 µg/mL
same,IC50,BT-549,8.75 µg/mL
same,IC50,Vero [6]; vero,Not Active
same,IC50,LLC-PK1; llc-pk1,Not Active
same,IC50,[21],16 µg/mL
same,IC50,Plasmodium falciparum [22],0.039 µg/mL
same,IC50,Vero [7],> 23.8 µg/mL
same,IC50,Plasmodium falciparum [9],0.095 µg/mL
same,Activity,Plasmodium berghei [23],40.5%
same,Activity,Plasmodium berghei [24],inactive
same,Activity,Plasmodium berghei [25],inactive
same,Activity,Cryptococcus neoformans [26],76%
C[C@@H]1N[C@H](CCCCCCCCCCC2=C[C@@H](CCCCCCCCCC[C@@H]3CC[C@@H](O)[C@H](C)N3)[C@@H]3CCCN3C2)CC[C@H]1O [PROSOPILOSINE],IC50,Candida albicans [1]; [29],15 µg/mL
same,IC50,Cryptococcus neoformans [2],0.8 µg/mL
same,MFC,Cryptococcus neoformans [2],1.25 µg/mL
same,IC50,Staphylococcus aureus [3],1.5 µg/mL
same,IC50,[4],2 µg/mL
same,MBC,[4],20 µg/mL
same,MFC,Aspergillus fumigatus [5]; [27],0.63 µg/mL
same,MIC,Aspergillus fumigatus [5]; [27],0.63 µg/mL
same,IC50,Aspergillus fumigatus [5]; [27],0.45 µg/mL
same,IC50,Leishmania donovani,0.65 µg/mL
same,IC50,SK-MEL,< 1.1 µg/mL
same,IC50,KB,6 µg/mL
same,IC50,"Vero [6]; Chlorocebus sabaeus, Vero, 48 h, read-out: IC50",5.7 µg/mL
same,IC50,LLC-PK1; [28],1.9 µg/mL
same,IC50,Plasmodium falciparum [22],0.12 µg/mL
same,IC50,Vero [7],5.6 µg/mL
same,Ratio IC50,[8],47
same,IC50,Plasmodium falciparum [9],0.23 µg/mL
same,Ratio IC50,[10],24
